Laboratory results reported in ChEMBL document CHEMBL1125085, “Synthesis and anticonvulsant activity of some new 2-substituted 3-aryl-4(3H)-quinazolinones” (J Med Chem, 1990).
“And” between values parts separate entries of the source, which are not always exact repeats. Equal values may be shown once.

Tests used:
Mus musculus [1] = assay: (§1) Subcutaneous metrazole (scMet) test was conducted and median effective dose was determined at the time of peak anticonvulsant and sedative effect.; format: organism-based; conditions: in vivo
Outline: (§2)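 Pentylenetetrazol (85 mg/kg in mice, 70 mg/kg in rats) was given subcutaneously in the posterior midline as a 0.5% solution. Compounds were in 30% PEG 400, dosed ip in male Carworth Farms no. 1 mice, or orally in mice and Sprague-Dawley rats. ED50 was read at time of peak effect, using groups of 8–16 animals and ≥3 doses giving 10–90% protection. Probit analysis gave 95% confidence intervals.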

[2] = Median toxic dose was measured at time of peak neurologic deficit; format: organism-based; conditions: mouse, in vivo
Outline: (§3)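 Mice dosed ip in 30% PEG 400. Minimal neurotoxicity was scored by rotorod at the time of peak neurologic deficit. Groups of 8–16 mice were used, with at least three points in the 10–90% range, and TD50 with 95% confidence interval was derived by probit analysis.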

Mus musculus [3] = assay: (§4) MES test was performed after Injecting intraperitoneally at the time of peak anticonvulsant effect in phase II test; format: functional; conditions: ip
Outline: (§5)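 Phase II testing in male Carworth Farms no. 1 mice, ip dosing in 30% PEG 400 (0.01 mL/g). Groups of 8–16 mice received a range of doses, giving at least three points in 10–90% protection. ED50 with 95% confidence interval was fitted by probit analysis at the time of peak effect. scMet used pentylenetetrazol 85 mg/kg sc.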

Mus musculus [4] = assay: Rotarod test was used to evaluate neurotoxicity in mice. Toxicity values are reported after 0.5 hr at 300 mg/kg; Toxic; format: organism-based; design: dose 300 mg/kg; conditions: in vivo
[5] = Protective index is the ratio of TD50 and ED50 values obtained in the maximal electroshock seizure (MES) test.; format: functional
Outline: (§6)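 Protective index = TD50/ED50. Both values are medians from groups of 8–16 animals per dose, with at least three points in the 10–90% effect range, fitted by probit analysis. Each was taken at its own time of peak effect: seizure protection for ED50, neurologic deficit for TD50.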

Mus musculus [6] = assay: (§7) Subcutaneous metrazole (scMet) test was conducted after Injecting intraperitoneally at the time of peak anticonvulsant in phase II test; format: functional; outline: as §5
[7] = Protective index is the ratio of TD50 and ED50 values obtained in the subcutaneous metrazole (scMet) test.; format: functional; outline: as §6
Mus musculus [8] = species on record: Mus musculus; assay: Time taken to reach peak activity was reported; format: functional
Outline: (§8)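 Time of peak effect, in hours, was found separately for anticonvulsant activity and for neurotoxicity. ED50 and TD50 were then determined at those times.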

Mus musculus [9] = assay: Rotarod test was used to evaluate neurotoxicity in mice. Toxicity values are reported after 4.0 hr toxicity at 300 mg/kg; toxic; format: organism-based; design: dose 300 mg/kg; conditions: in vivo
Mus musculus [10] = assay: as §1; format: functional; conditions: sc; outline: as §2
Mus musculus [11] = species on record: Mus musculus; assay: Anticonvulsant activity was determined by injecting perorally in mice.(scMet) test was conducted; format: functional
Outline: (§9)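 Oral dosing in mice, test solutions in 30% polyethylene glycol 400, 0.01 mL/g body weight. Groups of 8–16 mice received a range of doses until at least three points fell within 10–90% seizure protection.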

[12] = Neurotoxicity was determined by injecting perorally in rats; format: toxicity, organism-based; conditions: rat, in vivo, po
Outline: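 Rats dosed orally in 30% PEG 400. Neurotoxicity was assessed by positional sense and gait-and-stance tests at the time of peak deficit. TD50 with 95% confidence interval was derived by probit analysis from at least three dose points in the 10–90% range.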

Rattus norvegicus [13] = species on record: Rattus norvegicus; assay: Anticonvulsant activity was determined by injecting perorally in rats. Time taken to reach peak toxicity was reported.; format: organism-based; conditions: in vivo, po; outline: as §8
Mus musculus [14] = assay: Dose Injected intraperitoneally that causes loss of righting reflex in mice was reported as hypnotic dose (HD).; format: functional
Outline: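 Mice dosed ip after a toxicity profile at TD50, 2× and 4× TD50, observed from 10 min to 24 h. HD50 is the dose causing loss of righting reflex in 50% of mice, with groups of eight mice scored at several times up to 24 h.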

[15] = Dose Injected intraperitoneally that causes death 50% of the mice within 24 hr was reported as lethal dose 50 (LD50).; format: organism-based; conditions: mouse, in vivo, ip
Mus musculus [16] = species on record: Mus musculus; assay: Anticonvulsant activity was determined by injecting perorally in mice. MES test was performed; format: functional; outline: as §9
Mus musculus [17] = species on record: Mus musculus; assay: Anticonvulsant activity was determined by injecting perorally in mice. Time taken to reach peak toxicity was reported.; format: functional; outline: as §8
Mus musculus [18] = assay: as §4; format: ADME, organism-based; conditions: ip; outline: as §5
[19] = Median toxic dose was measured at time of peak neurologic deficit.; format: organism-based; conditions: mouse, in vivo; outline: as §3
Rattus norvegicus [20] = species on record: Rattus norvegicus; assay: Anticonvulsant activity was determined by injecting perorally in rats. (scMet) test was conducted; format: functional
[21] = (§10) Time taken to reach peak activity was reported.; format: functional
Mus musculus [22] = assay: as §7; format: ADME, organism-based; conditions: ip; outline: as §5
[23] = (§11) Time taken to reach peak toxicity was reported.
Mus musculus [24] = species on record: Mus musculus; assay: Anticonvulsant activity was determined by injecting perorally in mice. Time taken to reach peak activity was reported.; format: functional; outline: as §8
Rattus norvegicus [25] = species on record: Rattus norvegicus; assay: Anticonvulsant activity was determined by injecting perorally in rats. MES test was performed; format: functional
Rattus norvegicus [26] = species on record: Rattus norvegicus; assay: Anticonvulsant activity was determined by injecting perorally in rats. Time taken to reach peak activity was reported.; format: functional; outline: as §8
Mus musculus [27] = species on record: Mus musculus; assay: as §11; format: organism-based; conditions: in vivo
Mus musculus [28] = species on record: Mus musculus; assay: as §10; format: functional

For `CCC1(C)CC(=O)NC1=O` (stereo not drawn) [ETHOSUXIMIDE], which ED50 (Mus musculus [1]) is on record?
The ED50 was 130.4 mg/kg.

Which results are given for `O=C(Cc1nc2ccccc2c(=O)n1-c1ccccc1Br)c1ccncc1`?
TD50 [2]: > 2000 mg/kg; ED50 (Mus musculus [3]): 136 mg/kg; Activity (Mus musculus [4]): Toxic; PI [5]: > 14.7; ED50 (Mus musculus [6]): 19 mg/kg; PI [7]: >105; TPE (Mus musculus [8]): 1 h; Activity (Mus musculus [9]): Toxic

For `CCC1(c2ccccc2)C(=O)NCNC1=O` [PRIMIDONE], which ED50 (Mus musculus [10]) is on record?
The ED50 was 58.6 mg/kg.

With `O=C(Cc1nc2ccccc2c(=O)n1-c1ccccc1Cl)c1ccncc1` as the compound, how does the ED50 (Mus musculus [11]) read?
Its ED50 is 2.53 mg/kg.

And the TD50 [12]?
The TD50 was 2.91 mg/kg.

What about the TPE (Rattus norvegicus [13]) of the same compound?
The TPE was 4 h.

What about the HD50 (Mus musculus [14]) of the same compound?
The HD50 was 1181 mg/kg.

What about the LD50 at 24 h [15] of the same compound?
Its LD50 at 24 h is over 3000 mg/kg.

And the ED50 (Mus musculus [16])?
Its ED50 is 14.1 mg/kg.

And the TPE (Mus musculus [17])?
The TPE was 0.5.

And the ED50 (Mus musculus [18])?
Its ED50 is 196 mg/kg.

What about the TD50 [19] of the same compound?
Its TD50 is 262 mg/kg.

What about the PI [5] of the same compound?
Its PI is 1.3 (2×) and 2.

What about the ED50 (Rattus norvegicus [20]) of the same compound?
The ED50 was 3.09 mg/kg.

What about the TPE [21] of the same compound?
Its TPE is 2.5 h.

What about the ED50 (Mus musculus [22]) of the same compound?
The ED50 was 14.5 mg/kg.

And the TPE [23]?
Its TPE is 2.5 h.

And the TPE (Mus musculus [24])?
Its TPE is 1.

And the ED50 (Rattus norvegicus [25])?
Its ED50 is 1.44 mg/kg.

What about the TPE (Rattus norvegicus [26]) of the same compound?
The TPE was 4 h.

Which TPE (Mus musculus [27]) does the source give for `COc1ccccc1-n1c(CC(=O)c2ccncc2)nc2ccccc2c1=O` here?
The TPE was 0.5 h.

What about the TD50 [19] of the same compound?
Its TD50 is 370 mg/kg.

And the TPE (Mus musculus [28])?
Its TPE is 2 h.

What about the ED50 (Mus musculus [6]) of the same compound?
The ED50 was 42 mg/kg.

And the PI [7]?
The PI was 8.8.

Which ED50 (Mus musculus [10]) does the source give for `CCC1(c2ccccc2)C(=O)NC(=O)NC1=O` [PHENOBARBITAL] here?
Its ED50 is 13.2 mg/kg.
